The values below come from ChEMBL document CHEMBL4118256, “Second Generation of Mannich Base-Type Derivatives with in Vivo Activity against Trypanosoma cruzi” (J Med Chem, 2018).

Active and inactive are the calls of the source. No cut-off for these calls is given here. Where only a bound is given, the exact number is not on record here.

For series [1], the system named is Trypanosoma cruzi. The series is described as follows: Trypanocidal activity against Trypanosoma cruzi MHOM/Pe/2011/Arequipa DTU 5 epimastigotes after 48 hrs by resazurin dye based assay. Type of series: functional, organism-based. The conditions noted are these: MHOM/Pe/2011/Arequipa DTU 5, 48 h. In a few lines: (§1)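 Exponential-phase epimastigotes were seeded at 5×10^5 mL^-1 with compounds at 100–0.2 µM (DMSO 0.01% v/v) at 28 °C. After 48 h, resazurin was added for another 24 h. SDS was then added and absorbance read at 570 and 600 nm.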
(Resazurin is reduced to fluorescent resorufin, in cell work by metabolically active cells.)

Series [2] concerns Trypanosoma cruzi. The series is described as follows: Trypanocidal activity against Trypanosoma cruzi IRHOD/CO/2008/SN3 DTU 1 epimastigotes after 48 hrs by resazurin dye based assay. Type of series: functional, organism-based. The conditions noted are these: IRHOD/CO/2008/SN3 DTU 1, 48 h. In a few lines:
as §1

The subject of series [3] is Trypanosoma cruzi. The series is described as follows: Trypanocidal activity against Trypanosoma cruzi TINF/CH/1956/Tulahuen DTU 6 epimastigotes after 48 hrs by resazurin dye based assay. Type of series: functional, organism-based. The conditions noted are these: TINF/CH/1956/Tulahuen DTU 6, 48 h. Summed up: as §1
Series [4] in a line: Selectivity index, ratio of IC50 for African green monkey Vero cells to IC50 for Trypanosoma cruzi MHOM/Pe/2011/Arequipa DTU 5 epimastigotes. Conditions: read-out: Ratio IC50. The class given is toxicity. Summed up: (§2)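 SI is Vero IC50 divided by the IC50 for the stated parasite form. For Vero cytotoxicity, cells were seeded at 1.25×10^4 mL^-1 with compounds at 1000–1 µM, incubated 48 h, then given resazurin for a further 24 h (72 h total), with absorbance read at 570/600 nm. Triplicate, four determinations.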

A short description of series [5]: Selectivity index, ratio of IC50 for African green monkey Vero cells to IC50 for Trypanosoma cruzi IRHOD/CO/2008/SN3 DTU 1 epimastigotes. The class given is toxicity. Conditions: read-out: Ratio IC50. In a few lines:
as §2

Series [6] is described as follows: Selectivity index, ratio of IC50 for African green monkey Vero cells to IC50 for Trypanosoma cruzi TINF/CH/1956/Tulahuen DTU 6 epimastigotes. Conditions: read-out: Ratio IC50. Type of series: toxicity. Summed up: as §2
In series [7] the test system is Trypanosoma cruzi. The series is described as follows: Trypanocidal activity against Trypanosoma cruzi MHOM/Pe/2011/Arequipa DTU 5 amastigotes infected in African green monkey Vero cells after 72 hrs by Giemsa-staining based microscopic assay. The class given is functional, organism-based. The conditions noted are these: MHOM/Pe/2011/Arequipa DTU 5, Vero. Summed up:
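Vero cells were seeded at 1×10^4/well on coverslips. After 24 h they were infected with culture-derived trypomastigotes (MOI 1:10, 24 h), then washed. Compounds were added at 100–0.2 µM (DMSO 0.01% v/v) for 72 h at 37 °C, 5% CO2. Slides were methanol-fixed and Giemsa-stained; amastigotes and infected cells were counted over 500 host cells. IC50 was derived by curve fitting; triplicate wells, four separate determinations.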

In series [8] the test system is Trypanosoma cruzi. The series is described as follows: Trypanocidal activity against Trypanosoma cruzi TINF/CH/1956/Tulahuen DTU 6 trypamastigotes derived from infected Balb/c albino mouse after 24 hrs by resazurin dye based assay. Type of series: functional, organism-based. Conditions: TINF/CH/1956/Tulahuen DTU 6, 24 h. Summed up: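 Bloodstream trypomastigotes taken from mice at peak parasitaemia were seeded at 2×10^6 mL^-1 in RPMI with 10% FBS. Compounds were added at 50–0.2 µM and incubated 24 h at 37 °C, 5% CO2, then with resazurin for 4 h. SDS was added and absorbance read at 570/600 nm. IC50 was fitted; triplicate, four separate determinations.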

Series [9] can be described thus: Selectivity index, ratio of IC50 for African green monkey Vero cells to IC50 for Trypanosoma cruzi IRHOD/CO/2008/SN3 DTU 1 amastigotes infected in African green monkey Vero cells. The conditions noted are these: read-out: Ratio IC50. Type of series: toxicity. In a few lines:
as §2

The nature of series [10]: Selectivity index, ratio of IC50 for African green monkey Vero cells to IC50 for Trypanosoma cruzi IRHOD/CO/2008/SN3 DTU 1 trypamastigotes derived from infected Balb/c albino mouse. Type of series: toxicity. Conditions: read-out: Ratio IC50. Summed up:
as §2

A short description of series [11]: Selectivity index, ratio of IC50 for African green monkey Vero cells to IC50 for Trypanosoma cruzi TINF/CH/1956/Tulahuen DTU 6 trypamastigotes derived from infected Balb/c albino mouse. Type of series: toxicity. The conditions noted are these: read-out: Ratio IC50. Summed up:
as §2

Series [12] relates to Trypanosoma cruzi. The series is described as follows: Trypanocidal activity against Trypanosoma cruzi MHOM/Pe/2011/Arequipa DTU 5 amastigotes infected in African green monkey Vero cells assessed as reduction in infected cells after 72 hrs by Giemsa-staining based microscopic assay. The conditions noted are these: MHOM/Pe/2011/Arequipa DTU 5, Vero. Type of series: functional, organism-based. In a few lines:
(§3)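 Infected Vero cell cultures were exposed for 72 h to a range of concentrations. Infected cells were counted microscopically on Giemsa-stained preparations and expressed relative to infected untreated controls. Values are means of three separate determinations; IC50 was derived by curve fitting.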

Series [13] relates to Trypanosoma cruzi. The series is described as follows: Trypanocidal activity against Trypanosoma cruzi MHOM/Pe/2011/Arequipa DTU 5 amastigotes infected in African green monkey Vero cells assessed as infected cells at 50 uM after 72 hrs by Giemsa-staining based microscopic assay relative to control. Type of series: functional. In a few lines:
as §3

Series [14] concerns Trypanosoma cruzi. The experiment in a line: Antitrypanosomal activity against Trypanosoma cruzi MHOM/Pe/2011/Arequipa DTU 5 trypamastigotes infected in Balb/c mouse assessed as reduction in Ig-G level in serum at 100 mg/kg, po pretreated once daily for 5 consecutive days starting from day 10 post infection followed by cyclophosphamide-induced immunosuppression on day 100 post infection every 4 days for a maximum of 3 doses measured on day 127 post infection by ELISA. The class given is functional, organism-based. A general note: An ELISA detects its analyte on a solid surface through an enzyme-linked reagent.

Series [15] deals with Trypanosoma cruzi. The series is described as follows: Antitrypanosomal activity against Trypanosoma cruzi MHOM/Pe/2011/Arequipa DTU 5 trypamastigotes infected in Balb/c mouse assessed as reduction in Ig-G level in serum at 100 mg/kg, po once daily for 5 consecutive days starting from day 75 post infection measured on day 81 post infection by ELISA. The class given is functional, organism-based.

The subject of series [16] is Trypanosoma cruzi. The series is described as follows: Antitrypanosomal activity against Trypanosoma cruzi MHOM/Pe/2011/Arequipa DTU 5 trypamastigotes infected in Balb/c mouse assessed as reduction in splenomegaly at 100 mg/kg, po once daily for 5 consecutive days starting from day 10 post infection measured on day 127 post infection relative to control. Type of series: functional.

A further series concerns Mus musculus. The series is described as follows: Cardiotoxicity in Balb/c mouse infected with Trypanosoma cruzi MHOM/Pe/2011/Arequipa DTU 5 trypamastigotes assessed as change in serum LDH level at 100 mg/kg, po once daily for 5 consecutive days starting from day 10 post infection measured on day 127 post infection by biochemical analysis relative to control. Type of series: toxicity, organism-based. Conditions: in vivo.

Series [17] addresses Superoxide dismutase [Cu-Zn] (Homo sapiens, UniProt P00441). The series is described as follows: Inhibition of human erythrocyte CuZn-SOD by UV-Visible spectrophotometric method. In a few lines: (§4)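 SOD activity of parasite Fe-SOD and human CuZn-SOD was measured spectrophotometrically by the Beyer and Fridovich method, with compounds at 1–100 µM. Values are averages of three rate determinations; IC50 was obtained by linear regression and differences were tested by Newman-Keuls.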

Series [18] addresses T1, Superoxide dismutase (Trypanosoma cruzi (strain CL Brener)) (UniProt Q4DCQ3).
T1 sequence (whole entry): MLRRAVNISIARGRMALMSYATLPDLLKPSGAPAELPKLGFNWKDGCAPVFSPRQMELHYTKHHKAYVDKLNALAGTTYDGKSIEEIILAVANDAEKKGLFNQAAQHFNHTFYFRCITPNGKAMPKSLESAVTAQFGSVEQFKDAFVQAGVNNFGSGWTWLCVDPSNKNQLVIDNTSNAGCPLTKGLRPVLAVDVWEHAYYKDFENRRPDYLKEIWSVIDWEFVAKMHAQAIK
The experiment in a line: Inhibition of Trypanosoma cruzi MHOM/Pe/2011/Arequipa DTU 5 epimastigotes Fe-SOD at 50 uM by UV-Visible spectrophotometric method relative to control. Summed up: as §4

Superoxide dismutase [Cu-Zn], sequence (P00441 whole entry): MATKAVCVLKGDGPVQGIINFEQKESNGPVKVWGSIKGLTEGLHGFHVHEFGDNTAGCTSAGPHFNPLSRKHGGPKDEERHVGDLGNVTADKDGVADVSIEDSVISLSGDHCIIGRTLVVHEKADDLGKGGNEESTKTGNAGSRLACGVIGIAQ

As usually defined, the IC50 is the concentration needed to halve the response being measured. As usually defined, the inhibition is the percentage by which the read-out fell short of the control. As to `COc1ccc(C(=O)CCN2CCN(c3ccc([N+](=O)[O-])cc3)CC2)cc1`, the IC50 was found to be 31.6 µM with Trypanosoma cruzi [1]; 22 µM in the series on Trypanosoma cruzi [2]; 37.4 µM in the series with Trypanosoma cruzi [3]; 29.4 µM in the series with Trypanosoma cruzi [7]; 14.5 µM with Trypanosoma cruzi [8]; 47.9 µM in the series on Trypanosoma cruzi [12]. The molecule further registered an IC50 in series [17] greater than 100 µM. Moreover, the selectivity ratio stood at 18.6 in [4]; 26.7 in series [5]; 15.7 in series [6]; 19.2 in series [9]; 187 in series [10]; 40.6 in series [11]. The values for the Activity in the series with Trypanosoma cruzi [13] and in the series on Mus musculus were 52% and less than 10%, respectively. In addition, the outcome in the series on Trypanosoma cruzi [14] and in the series on Trypanosoma cruzi [15] was inactive. Moreover, in the series with Trypanosoma cruzi [16], the outcome was Active. This molecule also had an inhibition in [18] of 100%.

Regarding `COc1ccc(C(=O)CCN2CCN(c3ccc(F)cc3)CC2)cc1`, the IC50 came to 1.4 µM in the series on Trypanosoma cruzi [1]; 2 µM in the series with Trypanosoma cruzi [2]; 1.8 µM with Trypanosoma cruzi [3]; 0.6 µM in the series with Trypanosoma cruzi [7]; 1.2 µM with Trypanosoma cruzi [8]; 1.9 µM in the series with Trypanosoma cruzi [12]. For the same molecule, the IC50 in series [17] was 146 µM. Moreover, the selectivity ratio in series [4] came to 40.2; in [5] it was 27.9; in series [6], 30.2; in series [9], 17.6; in series [10], 39.9; in series [11] it was 47.4. In addition, the Activity with Trypanosoma cruzi [13] is reported as 7%; with Mus musculus, less than 10%. Also, the result in the series with Trypanosoma cruzi [14] and in the series with Trypanosoma cruzi [15] was inactive. For the same molecule, in the series with Trypanosoma cruzi [16], the result was Active. This molecule also yielded an inhibition in series [18] of 100%.

Take `COc1ccc(C(=O)CCN2CCN(c3ccc(Cl)cc3)CC2)cc1`: the IC50 turned out to be 9.5 µM in the series with Trypanosoma cruzi [1]; 6.3 µM in the series with Trypanosoma cruzi [2]; 7.3 µM in the series on Trypanosoma cruzi [3]; 3.6 µM in the series on Trypanosoma cruzi [7]; 2.9 µM with Trypanosoma cruzi [8]; 6.4 µM in the series with Trypanosoma cruzi [12]. In addition, half-maximal inhibition in series [17] (IC50) required 100 µM. The selectivity ratio is 31.5 in series [4]; 47.8 in series [5]; 40.9 in series [6]; 51.5 in [9]; 76.1 in [10]; 103 in series [11]. Further, the values for the Activity in the series on Trypanosoma cruzi [13], with Trypanosoma cruzi [16] and in the series with Mus musculus were 15%, 52% and less than 10%, respectively. The outcome in the series on Trypanosoma cruzi [14] was Active. Further, the result with Trypanosoma cruzi [15] was inactive. The same molecule returned an inhibition in [18] of 100%.

For the molecule `O=C(Cn1ccnc1[N+](=O)[O-])NCc1ccccc1` [BENZNIDAZOLE], the IC50 with Trypanosoma cruzi [3] stood at 19.7 µM; with Trypanosoma cruzi [7], 8.3 µM; in the series with Trypanosoma cruzi [8], 15.1 µM; in the series on Trypanosoma cruzi [12] it was 15.1 µM. Further, the Activity in the series with Trypanosoma cruzi [13] is reported as 20%.
